Results on 20 molecules are retold here after ChEMBL document CHEMBL1145447, “Synthetic studies of neoclerodane diterpenes from Salvia divinorum: preparation and opioid receptor activity of salvinicin analogues” (J Med Chem, 2007).

Experiment [1] has as its target T1, Kappa-type opioid receptor (Homo sapiens, UniProt P41145). The experiment can be described thus: Displacement of [125I]IOXY from human kappa opioid receptor expressed in CHO cells. The experiment is classed as cell-based. A digest of the protocol:
(§1)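 Membranes from CHO cells stably transfected with the respective human opioid receptor cDNA (hMOR-, hDOR-, hKOR-CHO). Incubation in 50 mM Tris-HCl pH 7.4 with bacitracin, bestatin, leupeptin and chymostatin. Nonspecific binding is defined with 10 µM naloxone. Ki is the mean ± SD of at least two independent determinations.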
For orientation: Displacement assays read how much labelled ligand stays bound in the presence of the test substance.

Experiment [2] addresses T1, Kappa-type opioid receptor. The experiment can be described thus: Antagonist activity at human kappa opioid receptor expressed in CHO cells by [35S]GTP-gamma-S binding assay. The experiment is classed as functional, cell-based. Put shortly: (§2)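 Antagonism is measured in a [35S]GTP-γ-S binding assay in CHO cells stably transfected with human δ, κ or µ opioid receptor cDNA. Result is given as Ke, the mean ± SD of at least two independent determinations. Test compounds come from 10 mM stocks in 100% DMSO + 10 mM 2-mercaptoethanol, stored at -80 °C. They are diluted in buffer containing 1 mg/mL BSA.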

Experiment [3] has as its target Opioid receptors; delta & kappa (Homo sapiens) (UniProt P41145+P41143). The experiment can be described thus: Selectivity for kappa opioid receptor over delta opioid receptor. The experiment is classed as protein assay.
Experiment [4] addresses T2, Delta-type opioid receptor (Homo sapiens, UniProt P41143). The experiment can be described thus: Displacement of [125I]IOXY from human delta opioid receptor expressed in CHO cells. The experiment is classed as cell-based. A digest of the protocol: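 Membranes from CHO cells stably transfected with the respective human opioid receptor cDNA (hMOR-, hDOR-, hKOR-CHO). Radioligand [125I]IOXY (SA 2200 Ci/mmol) labels µ, δ and κ sites. Incubation in 50 mM Tris-HCl pH 7.4 with bacitracin, bestatin, leupeptin and chymostatin. Nonspecific binding is defined with 10 µM naloxone. Ki is the mean ± SD of at least two independent determinations.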

The target in experiment [5] is Opioid receptors; mu & kappa (Homo sapiens) (UniProt P41145+P35372). The experiment can be described thus: Selectivity for kappa opioid receptor over mu opioid receptor. The experiment is classed as protein assay.
Chain of Opioid receptors; mu & kappa (Homo sapiens) (P35372 whole entry, looked up): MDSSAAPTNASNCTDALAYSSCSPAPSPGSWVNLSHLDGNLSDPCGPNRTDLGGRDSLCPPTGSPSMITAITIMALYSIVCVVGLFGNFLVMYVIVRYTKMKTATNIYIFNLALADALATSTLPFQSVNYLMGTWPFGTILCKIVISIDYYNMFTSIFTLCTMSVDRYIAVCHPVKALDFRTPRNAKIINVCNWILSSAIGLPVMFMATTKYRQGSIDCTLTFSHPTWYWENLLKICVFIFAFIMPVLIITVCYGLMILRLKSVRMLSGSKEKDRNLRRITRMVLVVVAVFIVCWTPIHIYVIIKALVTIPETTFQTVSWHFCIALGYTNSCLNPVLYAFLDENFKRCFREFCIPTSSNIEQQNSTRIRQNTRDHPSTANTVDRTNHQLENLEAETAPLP
Chain of Opioid receptors; mu & kappa (Homo sapiens) (P41145 whole entry, looked up): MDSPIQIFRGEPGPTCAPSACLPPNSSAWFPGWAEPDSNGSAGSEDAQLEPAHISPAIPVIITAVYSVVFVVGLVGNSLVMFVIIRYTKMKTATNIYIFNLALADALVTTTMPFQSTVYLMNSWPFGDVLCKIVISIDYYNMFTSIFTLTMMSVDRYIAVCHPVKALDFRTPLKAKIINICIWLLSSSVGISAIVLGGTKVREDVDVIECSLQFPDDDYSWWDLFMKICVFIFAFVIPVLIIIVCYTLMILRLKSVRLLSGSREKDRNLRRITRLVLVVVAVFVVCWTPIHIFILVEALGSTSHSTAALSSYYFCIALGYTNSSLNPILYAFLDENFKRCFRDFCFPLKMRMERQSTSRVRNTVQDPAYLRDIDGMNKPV
Experiment [6] addresses T3, Mu-type opioid receptor (Homo sapiens, UniProt P35372). The experiment can be described thus: Antagonist activity at human mu opioid receptor expressed in CHO cells by [35S]GTP-gamma-S binding assay. The experiment is classed as functional, cell-based. A digest of the protocol:
as §2

For experiment [7], the target named is T2, Delta-type opioid receptor. The experiment can be described thus: Antagonist activity at human delta opioid receptor expressed in CHO cells by [35S]GTP-gamma-S binding assay. The experiment is classed as functional, cell-based. A digest of the protocol: as §2
(In general: GTPγS resists hydrolysis and so accumulates on activated G proteins.)

Experiment [8] deals with T3, Mu-type opioid receptor. The experiment can be described thus: Displacement of [125I]IOXY from human mu opioid receptor expressed in CHO cells. The experiment is classed as cell-based. Put shortly:
as §1

Experiment [9] addresses T1, Kappa-type opioid receptor. The experiment can be described thus: Activity at human kappa opioid receptor expressed in CHO cells by [35S]GTP-gamma-S binding assay relative to U69593. The experiment is classed as functional, cell-based. Put shortly: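 [35S]GTP-γ-S binding in hKOR-CHO cells (stably transfected human receptor). Emax is the percent stimulation relative to the maximal stimulation by U69,593 run in parallel. EC50 and Emax are the mean ± SE of at least three independent experiments. Emax is compared with U69,593 by one-way ANOVA with Dunnett's test. Drug dilutions are made in buffer with 1 mg/mL BSA, from 10 mM DMSO/2-mercaptoethanol stocks.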

Each structure is given as a SMILES string. The source made the active and inactive calls. No cut-off for these calls is given here. Where only a bound is given, the exact number is not on record here.

T3 sequence (P35372 whole entry): as the sequence (P35372 whole entry, looked up) above
T2 sequence (P41143 whole entry): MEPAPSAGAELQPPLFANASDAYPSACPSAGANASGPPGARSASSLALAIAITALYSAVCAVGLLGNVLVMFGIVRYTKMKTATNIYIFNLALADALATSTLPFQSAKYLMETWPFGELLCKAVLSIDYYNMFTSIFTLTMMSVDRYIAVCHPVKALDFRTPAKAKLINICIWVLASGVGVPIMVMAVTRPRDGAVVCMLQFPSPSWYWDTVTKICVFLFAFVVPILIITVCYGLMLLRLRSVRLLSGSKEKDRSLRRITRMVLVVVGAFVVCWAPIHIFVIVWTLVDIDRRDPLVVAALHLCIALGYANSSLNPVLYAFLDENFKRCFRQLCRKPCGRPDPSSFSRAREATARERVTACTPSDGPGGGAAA
Chain of Opioid receptors; delta & kappa (Homo sapiens) (P41143 whole entry, looked up): as the sequence (P41143 whole entry) above
Chain of Opioid receptors; delta & kappa (Homo sapiens) (P41145 whole entry, looked up): as the sequence (P41145 whole entry, looked up) above
T1 sequence (P41145 whole entry): as the sequence (P41145 whole entry, looked up) above

As to `COC(=O)[C@@H]1C[C@H](OC(C)=O)C(=O)[C@H]2[C@@]1(C)CC[C@H]1C(=O)O[C@H](C3=C[C@@H](OC)O[C@H]3OC)C[C@]21C`, the Ki (usually the dissociation constant of the complex between target and ligand, obtained from inhibition or displacement) in experiment [1] is 0.18 µM; in experiment [4] it was more than 10 µM; in experiment [6] it was 2.93 µM; in experiment [8] it was 3.74 µM. Moreover, the Ke in [2] stood at 2370 nM; in experiment [7] it was 1.28 µM. The Ratio Ki in experiment [3] was more than 55; in experiment [5], 21.

Take `COC(=O)[C@@H]1C[C@H](OC(C)=O)C(=O)[C@H]2[C@@]1(C)CC[C@H]1C(=O)O[C@H](C3=CC(=O)OC3O)C[C@]21C` (some centres not stated): the Ke in experiment [2] was 440 nM; in experiment [6], 760 nM; in experiment [7] it was 2.83 µM.

With `COC(=O)[C@@H]1C[C@H](OC(C)=O)C(=O)[C@H]2[C@@]1(C)CC[C@H]1C(=O)O[C@H](c3ccoc3Br)C[C@]21C`, in experiment [9], the Emax – broadly, the maximal effect, on the per cent scale that the assay sets – is 104%. The figures for the Ki in experiment [4] and in experiment [8] were 7.62 µM and 1.45 µM, respectively.

As to `COC(=O)[C@@H]1C[C@H](OC(C)=O)C(=O)[C@H]2[C@@]1(C)CC[C@H]1C(=O)O[C@H]([C@]3(O)[C@H](OC)O[C@H](OC)[C@H]3O)C[C@]21C` [SALVINICIN A], the Ki in experiment [1] is 0.39 µM; in [4], more than 10 µM; in experiment [8], more than 10 µM. Also, the Ratio Ki in experiment [3] and in [5] was more than 26 throughout.

Turning to `COC(=O)[C@@H]1C[C@H](OC(C)=O)C(=O)[C@H]2[C@@]1(C)CC[C@H]1C(=O)O[C@H](C3=NCCO3)C[C@]21C`, the values for the Ki in experiment [1], in experiment [4] and in [8] were 0.3 µM, more than 10 µM and more than 10 µM, respectively. Moreover, the Ratio Ki in experiment [3] and in experiment [5] was more than 30 throughout.

Regarding `COC(=O)[C@@H]1C[C@H](OC(C)=O)C(=O)[C@H]2[C@@]1(C)CC[C@H]1C(=O)O[C@H]([C@@H]3CCOC3)C[C@]21C`, the Ki in experiment [1] was 0.0037 µM; in experiment [4], more than 10 µM; in experiment [8], 9.79 µM. The EC50 (commonly the concentration needed to bring the measured effect to its halfway point) in experiment [2] turned out to be 0.75 µM. This molecule also registered an Emax in [9] of 81%. In addition, the outcome in experiment [6] and in experiment [7] was inactive.

With `COC(=O)[C@@H]1C[C@H](OC(C)=O)C(=O)[C@@H]2[C@@]3(C)C[C@@H](c4nc(C)no4)OC(=O)[C@H]3CC[C@]21C`, the Ki is 0.99 µM in experiment [1], more than 10 µM in experiment [4], 1.53 µM in experiment [6] and more than 10 µM in experiment [8]. Besides, the results for the Ke in experiment [2] and in [7] were 5680 nM and 4.23 µM, respectively. Further, the Ratio Ki in experiment [3] and in experiment [5] was more than 10 each time.

On to `COC(=O)[C@@H]1C[C@H](OC(C)=O)C(=O)[C@H]2[C@@]1(C)CC[C@H]1C(=O)O[C@H](C3CCOC3)C[C@]21C` (some centres not stated), for which the Ki in experiment [1] was 0.014 µM; in experiment [4], more than 10 µM.

Turning to `COC(=O)[C@@H]1C[C@H](OC(C)=O)C(=O)[C@H]2[C@@]1(C)CC[C@H]1C(=O)O[C@H]([C@@H]3C[C@@H](OC)O[C@H]3OC)C[C@]21C`, the Ki in experiment [1] is 0.125 µM; in [4], more than 10 µM; in experiment [8] it was more than 10 µM. Besides, the result in experiment [2], in [6] and in experiment [7] was inactive. For the same molecule, the Ratio Ki in experiment [3] and in [5] was more than 80 throughout.

Consider `COC(=O)[C@@H]1C[C@H](OC(C)=O)C(=O)[C@H]2[C@@]1(C)CC[C@H]1C(=O)O[C@H](c3nc(C)no3)C[C@]21C`, for which the Ki in [1] is 0.056 µM; in experiment [4] it was more than 10 µM; in experiment [6], 0.43 µM; in experiment [8], more than 10 µM. Moreover, the Ke in experiment [2] was determined as 360 nM. For the same molecule, the Ratio Ki in experiment [3] and in [5] was more than 170 in each case. The outcome in experiment [7] was inactive.

On to `COC(=O)[C@@H]1C[C@H](O)C(=O)[C@H]2[C@@]1(C)CC[C@H]1C(=O)O[C@H](c3ccoc3)C[C@]21C` [SALVINORIN B], for which the Ki in experiment [4] and in [8] was more than 10 µM throughout.

Take `COC(=O)[C@@H]1C[C@H](OC(C)=O)C(=O)[C@H]2[C@@]1(C)CC[C@H]1C(=O)OC([C@]3(O)[C@@H](OC)O[C@@H](OC)[C@H]3OC(C)=O)C[C@]21C` (some centres not stated): the inhibitory constant (Ki) in [1], in experiment [4] and in experiment [8] was more than 10 µM in each case.

For the molecule `COC(=O)[C@@H]1C[C@H](OC(C)=O)C(=O)[C@H]2[C@@]1(C)CC[C@H]1C(=O)O[C@H](C3=C[C@@H](OC)O[C@@H]3OC)C[C@]21C`, the Ki is 0.42 µM in experiment [1], more than 10 µM in [4], 2.32 µM in experiment [6] and 3.19 µM in experiment [8]. Besides, the Ke in experiment [2] was 9700 nM; in experiment [7], 3.28 µM. Further, the Ratio Ki in [3] is more than 23; in experiment [5] it was 8.

With `COC(=O)[C@@H]1C[C@H](OC(C)=O)C(=O)[C@@H]2[C@@]3(C)C[C@@H]([C@]4(O)[C@@H](OC)O[C@@H](OC)[C@H]4O)CC(=O)[C@@H]3CC[C@]21C` [SALVINICIN B], the Ki is 7.02 µM in experiment [1], more than 10 µM in experiment [4] and more than 10 µM in experiment [8]. For the same molecule, the Ratio Ki in [3] and in [5] was 1.4 each time.

For the molecule `COC(=O)[C@@H]1C[C@H](OC(C)=O)C(=O)[C@H]2[C@@]1(C)CC[C@H]1C(=O)O[C@H]([C@@H]3C[C@@H](OC)O[C@@H]3OC)C[C@]21C`, the Ki in experiment [1] was 0.025 µM; in experiment [4], more than 10 µM; in experiment [6], 1.37 µM; in experiment [8], more than 10 µM. The molecule also showed an EC50 in [2] of 2.35 µM. Further, in [9], the Emax was 95%. Also, the Ratio Ki in [3] and in [5] was more than 400 throughout. This molecule also showed a Ke in experiment [7] of more than 10 µM.

Regarding `COC(=O)[C@@H]1C[C@H](OC(C)=O)C(=O)[C@@H]2[C@@](C)(CCC3CCOC3)[C@H](C(=O)O)CC[C@]21C` (some centres not stated), the inhibition constant Ki in experiment [1] was 0.91 µM; in experiment [4] it was more than 10 µM; in experiment [8] it was more than 10 µM. Moreover, the Ratio Ki in experiment [3] and in [5] was more than 10 each time.

Consider `COC(=O)[C@@H]1C[C@H](OC(C)=O)C(=O)[C@H]2[C@@]1(C)CC[C@H]1C(=O)O[C@H](C3CC(OC)OC3OC)C[C@]21C` (some centres not stated), for which the Ki in experiment [1] was 0.04 µM; in experiment [4] it was more than 10 µM; in experiment [8], 4.81 µM. Besides, the results for the Ratio Ki in [3] and in experiment [5] were more than 250 and 120, respectively.

Turning to `COC(=O)[C@@H]1C[C@H](OC(C)=O)C(=O)[C@H]2[C@@]1(C)CC[C@H]1C(=O)OC([C@]3(O)[C@H](OC)O[C@H](OC)[C@H]3OC(C)=O)C[C@]21C` (some centres not stated), the Ki in experiment [1], in experiment [4] and in experiment [8] was more than 10 µM throughout.

Turning to `COC(=O)[C@@H]1C[C@H](OC(C)=O)C(=O)[C@H]2[C@@]1(C)CC[C@H]1C(=O)OCC[C@]21C`, the Ki in experiment [1] is 3.4 µM; in experiment [4] it was more than 10 µM; in experiment [8], more than 10 µM. For the same molecule, the Ratio Ki in [3] and in experiment [5] was more than 3 each time.

Turning to `COC(=O)[C@@H]1C[C@H](OC(C)=O)C(=O)[C@H]2[C@@]1(C)CC[C@H]1C(=O)O[C@H](C3=CC(OC)OC3OC)C[C@]21C` (some centres not stated), the Ki is 0.44 µM in experiment [1], more than 10 µM in [4] and more than 10 µM in [8]. For the same molecule, the Ratio Ki in experiment [3] and in experiment [5] was more than 20 throughout.
